# DAGLB inh = blocks human DAGLB lipase activity; hit rate 0.059% among 340,000; AID 504411; inhibition, % at 5.17 µM; HEK293T DAGLB membrane lysate, EnzChek fluorogenic substrate; Q8NCG7; in the data active means inhibition above about 34%;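 further: 0% = enzyme with vehicle and 100% = wells lacking enzyme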
# Target sequence (Q8NCG7 whole entry, looked up): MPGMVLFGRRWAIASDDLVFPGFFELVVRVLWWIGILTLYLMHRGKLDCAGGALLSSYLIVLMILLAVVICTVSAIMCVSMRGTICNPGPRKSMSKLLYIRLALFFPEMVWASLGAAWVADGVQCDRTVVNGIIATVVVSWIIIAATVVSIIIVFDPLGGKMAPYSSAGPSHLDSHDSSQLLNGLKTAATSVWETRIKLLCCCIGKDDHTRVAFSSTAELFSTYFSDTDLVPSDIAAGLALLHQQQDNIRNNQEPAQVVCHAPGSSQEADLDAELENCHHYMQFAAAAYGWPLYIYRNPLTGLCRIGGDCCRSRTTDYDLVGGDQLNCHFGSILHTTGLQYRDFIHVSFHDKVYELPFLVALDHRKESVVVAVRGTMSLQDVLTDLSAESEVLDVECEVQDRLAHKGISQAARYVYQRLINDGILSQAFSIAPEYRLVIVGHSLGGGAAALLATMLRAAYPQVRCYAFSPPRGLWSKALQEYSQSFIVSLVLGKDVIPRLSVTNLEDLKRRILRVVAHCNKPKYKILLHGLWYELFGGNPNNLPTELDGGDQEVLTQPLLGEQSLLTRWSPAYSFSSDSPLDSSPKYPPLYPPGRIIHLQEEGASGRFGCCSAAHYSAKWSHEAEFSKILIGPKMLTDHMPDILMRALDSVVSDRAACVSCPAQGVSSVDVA
# DDE Tn7 FP inh = DD(E)-Tn7 binding inhibition, primary FP screen; P02675; FP displacement of FITC-Tn7 peptide from fibrin DD(E); 0% = median of compound wells per plate; inhibition, % at 8.3 µM; hit rate 0.13% among 370,000;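 active means inhibition above the mean of compounds falling within the control limits plus 3 SD of them, cut at about 14% in these data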;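 further: 0% = plate median of compound wells and 100% = 10 µM Aha-Tn7 peptide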
#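 Measure: % inhibition scaled between sample-field median and high-control FP; Test system: human fibrin DD(E); Quantity: 2 µM final DD(E) protein; Doses: one dose, 8.3 µM nominal; Schedule: compound with protein 10 min, then 3 h after probe, room temperature; Detection: fluorescence polarization; Medium: Tris buffer with calcium and detergent, pH 7.8.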
# SKN-1 block = inhibitors of C. elegans SKN-1. hit rate 0.49% among 360,000. C. elegans VP596 Pgst-4::GFP/RFP ratio, acrylamide-induced, 24 h. inhibition, % at 21.8 µM. AID 624304;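 active means interference check ratio from 0.5 to 1.5 plus GFP to RFP signal ratio inhibition reaching or exceeding a fixed threshold, cut at about 30% in these data, passing the limit was not always enough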
# MT1-MMP act inh = MT1-MMP (human) activation inhibition | HT1080 RFP-PRO-GFP cells, GFP/RFP ratio fluorescence, overnight; percent of plate control window, DMSO zero | GFP/RFP ratio change, % at 20 µM | hit rate 0.061% among 360,000 | AID 651647;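 active means GFP/RFP ratio change of at least 30% with cell ATP level not reduced by more than half and red fluorescence within 50% of control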
#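 Test system: HT1080 cells expressing an RFP-PRO-GFP fluorescent reporter construct / Compound dosing: single-point 20 µM compound, 1% DMSO / Schedule: cells overnight before dosing, compound overnight, 37 °C, 5% CO2 / Evaluation: GFP/RFP fluorescence ratio / Control set: DMSO and RFP-L50D-GFP cell wells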
# Tn6 DDE FP = inhibitors of Tn6 peptide binding to human fibrin DD(E). Fibrin DD(E) TRITC-Tn6 fluorescence polarization displacement. inhibition, % at 8.3 µM. hit rate 0.21% among 370,000. AID 720509;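 active means inhibition above a per-campaign cutoff: mean of compounds within control limits plus 3 SD, cut at about 15% in these data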;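 further: 0% = median of all compound wells on the plate and 100% = blocking peptide control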
# PolyA inh = blocks polyadenylation in yeast reporter cells; S. cerevisiae SKY197-pL101 polyadenylation reporter, beta-gal luminescence; efflux-impaired pdr1/pdr3 knockout yeast; score 100 = 6 SD above DMSO; hit rate 0.02% among 300,000; activity score, % at 12 µM;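 active means lowest replicate activity score at least 50, where 100 means six control SD above control mean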;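 further: yeast exposed to compound for 9 h at 30 °C; higher score means more reporter readthrough which indicates perturbed polyadenylation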
# * hit, by the source's call; · = no result shown. Hits are enriched below; roughly 0.9% of the tested compounds scored in any of these assays.
SMILES,DAGLB inh,DDE Tn7 FP inh,SKN-1 block,MT1-MMP act inh,Tn6 DDE FP,PolyA inh
ClCCN(CCCl)c1ccc(C=Cc2ccncn2)cc1,·,-19,54*,-84,8,·
CN1c2ccc(Br)cc2[C@H]2NCC[C@H]2[C@H]1CO,·,5,·,·,6,·
CCN(CC)c1ccc(/C=C2\C(=O)NC(=O)N(CC3CCCO3)C2=O)cc1 (stereo not drawn),1,0,42*,-3,2,7
O=c1[nH]c(=O)n(-c2ccccc2)c(O)c1/C=C1/C(c2ccccc2)=Nc2ccccc21,4,0,36*,-4,-2,-55
CC[n+]1c(-c2ccccc2)c2cc(N)ccc2c2ccc(N)cc21,3,6,87,65,56*,·
CC[C@H](C(N)=O)N1CCCC1=O,·,-2,·,·,-7,·
O=C1NC(=S)NC(=O)C1=Cc1ccc2c(c1)CCN2CCCCl,·,·,38*,-2,·,-9
CO[C@H]([C@H](C)/C=C/N(C)C=O)[C@@H](C)C(=O)CC[C@H](C)[C@H](O)[C@H](C)[C@H]1OC(=O)/C=C/C(C)=C/[C@H](O)[C@H](OC)C[C@@H]2C=CC[C@@H](C[C@H](OC)[C@@H](CO)[C@@H](OC)C[C@@H](OC)[C@@H]1C)O2,·,-8,·,·,0,·
O=C(CN1C(=O)[C@@H](Cc2c[nH]c3ccccc23)N=C(c2ccccc2)c2ccccc21)NC1CCCCC1,·,10,·,·,2,·
CC(=O)OC1C(=O)OCC23CCC4(C)OC4C2OC2CC(OC(=O)C=CC=CC(=O)OCCC1C)C3(C)C21CO1 (stereo not drawn),-3,1,42*,-35,-5,·
O=C(CN1CCOCC1)c1ccc(Br)cc1,-1,-11,-9,5,2,-11
COc1cc(CN2C(=O)NC(=O)C3(Cc4cc(C)ccc4N(C)C3)C2=O)cc(OC)c1 (stereo not drawn),4,4,14,-3,0,·
C[C@](N)(CCP(=O)(O)O)C(=O)O,2,6,49*,1,9,·
CCC1(C)OC(c2ccccc2)=C/C(=C/C=C2C(=O)NC(=O)NC2=O)O1 (stereo not drawn),0,-33,48*,-112,-2,-2
CCn1c(O)c(C=Nc2ccc(N3CCOCC3)cc2)c(=O)n(CC)c1=S,1,3,86,-30,5,-3
CC(C)COC(=O)c1ccccc1C(=O)OCC(C)C,-5,4,-3,2,-3,-6
CCN1C(=O)/C(=C/c2ccc(N(CC)CC)cc2OC)C(=O)NC1=S,3,0,45*,0,0,5
CC(=O)N(C1=NCCCS1)c1ccc(F)cc1,2,-4,39*,5,-7,12
Fc1cccc(F)c1-c1nc(-c2ccc(Cl)cc2)no1,-16,5,57*,-1,-4,26
CC(=O)N1c2ccccc2C(c2ccccc2)=NCC1C(=O)NCc1ccccc1 (stereo not drawn),·,-10,·,·,3,·
C[C@]12CCC3C(CC[C@H]4C[C@@H](O)CC[C@]34C)C1C[C@@H](O)[C@]2(C)O (stereo partly drawn),2,-5,6,-1,-8,·
CC(C)(C)OC(=O)NCCCCC(N)[P+](=O)O (stereo not drawn),·,-3,·,·,3,·
Cc1ccc(N2C(=O)NC(=O)C3(Cc4ccccc4N4CCCC43)C2=O)cc1 (stereo not drawn),3,-9,59*,-10,-2,23
COc1cc(O)c2c(c1)/C=C/C[C@H](O)[C@H](O)[C@@H](O)/C=C/C[C@H](C)OC2=O,·,1,·,·,-6,·
CCOC(=O)C1CCN(/C=C2/C(=O)NC(=S)N(c3ccccc3F)C2=O)CC1,2,6,2,1,-3,-3
SMILES,DAGLB inh,DDE Tn7 FP inh,SKN-1 block,MT1-MMP act inh,Tn6 DDE FP,PolyA inh
N#CC1c2ccccc2-n2nncc2CN1C(=O)c1cccnc1 (stereo not drawn),·,-8,·,·,-2,·
O=C1NC(=O)N(Cc2ccc(F)cc2)C(=O)/C1=C\c1ccc(N2CCCC2)cc1,10,-3,39*,20,-9,-2
CN1C(=O)[C@@]23C[C@]4(c5c[nH]c6ccccc56)c5ccccc5N(S(=O)(=O)c5ccccc5)[C@@H]4N2C(=O)[C@@H]1SS3,·,2,·,·,-3,·
N#CC1c2ccccc2-n2nncc2CN1C(=O)c1ccc([N+](=O)[O-])o1 (stereo not drawn),·,-3,·,·,2,·
c1cncc(-c2ccc3n2Cc2cnnn2-c2ccccc2-3)c1,·,-8,·,·,5,·
CCCCN1C(=O)NC(=O)C2(Cc3cc(C)ccc3N(C)C2)C1=O (stereo not drawn),-1,4,41*,-1,-9,8
C[CH2][Hg][S]c1ccccc1C(=O)O,-1,-1,38*,9,-1,·
O=C1NC(=O)C2(Cc3ccccc3N3CCCC32)C(=O)N1c1ccc(Cl)cc1 (stereo not drawn),·,5,·,·,2,·
CCN(CC)c1ccc(C=C2C(=O)N(C)C(=S)N(C)C2=O)o1,2,4,38*,-107,-3,0
CN1C(=O)CCS(=O)(=O)C1c1ccc(Cl)cc1 (stereo not drawn),·,1,·,·,0,·
COC(=O)C12OCC34C(CC5C(C)=C(O)C(=O)CC5(C)C3C(O)C1O)OC(=O)C(OC(=O)/C=C(\C)C(C)C)C24 (stereo not drawn),2,-5,56*,-43,-7,·
Cc1ccc(/C=C2\C(=O)NC(=S)N(c3ccc(F)cc3)C2=O)s1,7,3,36*,-7,1,10
CCCc1nc2ccccc2c(=O)n1-c1ccc(OC)cc1,-3,-9,37*,-3,-4,-4
O=[N+]([O-])c1ccc(N2CCCC2)c2ccncc12,6,3,35*,26,-1,-34
O=C(CN1CCOCC1)c1cccc2ccccc12,3,10,38*,-6,11,3
CC1CCCN(c2ccc(C(=O)N3CCC4(CC3)OCCO4)cc2[N+](=O)[O-])C1 (stereo not drawn),4,6,-2,-9,-3,-8
Cc1ccccc1CCC[C@H](CC1CCCCC1)CN(C)C(=O)Oc1ccccc1,·,5,·,·,4,·
CCn1c(O)c(C(=O)CC2NCCc3ccccc32)c(=O)n(CC)c1=S (stereo not drawn),0,·,51*,-17,·,·
O=C(O)c1cc[c]([Hg][Cl])cc1,0,·,45*,-2,·,·
O=C(NC(Cc1ccccc1)P(=O)(O)Oc1ccccc1)OCc1ccccc1 (stereo not drawn),·,-6,·,·,-4,·
